# Bioassay records deposited in PubChem BioAssay by Broad Institute.
# T cruzi inh: T. cruzi replication inhibition | T. cruzi beta-gal in NIH3T3, luminescence, 90 h | inhibition, % (test concentration not listed) | actives 1.4% (n = 300,000);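 active = mean inhibition across valid replicates above about 55%, limit read from the data; inconclusive = mean below that limit but half or more replicates reach it; inactive = mean below it, under half of replicates reach it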;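 note: signal also drops with host cell toxicity which is not excluded here; 0% = plate median of DMSO wells and 100% = zero luminescence signal; higher percent means less beta-gal luminescence so fewer parasites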
#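 compound dosing = single 50 nL compound addition per well in DMSO | material = NIH/3T3 host cells with β-galactosidase reporter T. cruzi | input = 5,000 host fibroblasts per well | timing = ≥90 h infection period, 3 h prior cell attachment | read-out basis = percent inhibition of parasite-derived β-gal signal | detection = GalScreen β-gal luminescence, detergent lysis, 60 min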
# HIF activator: HIF pathway transcriptional activation; U2OS HRE-luciferase reporter, luminescence; normalized: DMSO 0%, desferrioxamine 100%; activation, % at 7.5 µM (by protocol); actives 0.32% (n = 300,000); AID 1910;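 active = mean activation of at least 10% of the iron chelator positive control signal, with at least half of replicates also reaching 10%; inconclusive = mean and replicate majority disagree about reaching 10%; inactive = mean and most replicates under 10%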
# SKKanGAS inh: blocks kanamycin growth of S. pyogenes SKKanGAS strain; inhibition, % at 7.5 µM; actives 1.3% (n = 300,000); AID 1662; BacTiter-Glo, 6 h;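 active = mean replicate score, as percent of positive control median, at least 50; inconclusive = mean below 50 but one replicate at or above 50; inactive = mean and every replicate below 50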;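 note: strain carries kanamycin resistance gene driven by streptokinase promoter and grows in 40 µg/ml kanamycin; loss of luminescence reflects streptokinase promoter inhibition or plain growth inhibition; 0% = median of DMSO wells and 100% = positive control at its reference dose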
# CSC inhib: cancer stem cell inhibition; cancer stem cell-like cells viability, luminescence; inhibition, % at 7.5 µM; actives 1.1% (n = 300,000); AID 2717; in the data active = inhibition above about 75%; inconclusive = no clear call, values can overlap the other calls; tested in HMLE shEcad cells
# Beta cell apopt: beta cell apoptosis inhibition; INS-1E cytokine-induced death, ATP luminescence, 48 h; percent of positive-control rescue, neutral wells zero; AID 435005; protection from apoptosis, % (no concentration beside the values); actives 0.8% (n = 300,000);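 active = Every replicate reaches about 75%, or at least half do and their mean reaches it too, limit read from the data; inconclusive = At least half of replicates reach the limit but their mean does not; inactive = Under half of replicates reach the limit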;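 note: 0% = cytokine-treated negative control wells and 100% = positive control rescue; higher means more ATP so stronger rescue from cytokine killing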
# PfHsp90 set2: inhibits growth of yeast expressing Plasmodium falciparum Hsp90; S. cerevisiae expressing PfHsp90, BacTiter-Glo ATP, 48 h; yeast lacking PDR1 and PDR3 efflux regulators; inhibition, % at 9.4 µM; actives 0.32% (n = 310,000); AID 504621;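 active = every replicate shows inhibition above about 80%, whatever the replicate mean, limit read from the data; inconclusive = mean inhibition reaches the set limit but some replicate falls short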;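 note: 0% = DMSO neutral controls and 100% = 20 µM radicicol positive controls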
# * = called active by the depositor; u = inconclusive; x = not tested or not shown. Hits are enriched below; roughly 3.6% of the tested compounds scored in any of these assays.
SMILES,T cruzi inh,HIF activator,SKKanGAS inh,CSC inhib,Beta cell apopt,PfHsp90 set2
COC(=O)c1[nH]c2ccc(Br)cc2c1NC(=O)CN1CCCc2ccccc21,29,0,29,-11,0,-18
CCCc1sc(N/N=C/c2ccccn2)nc1-c1ccc(Br)cc1,65*,25*,67*,126*,111*,-73
COc1cc(/C=N/NC(=O)c2cccc([N+](=O)[O-])c2)cc(OC)c1O,-8,0,-5,-5,-1,-29
COc1cc(C(=O)NCCC(C)C)ccc1OCc1ccc(Cl)cc1Cl,70*,0,23,-15,18,12
COc1ccc2sc(-c3ccc(SC)cc3)c(-c3ccc(O)cc3)c2c1,x,x,x,107*,17,-1
CCO/C=C1\SC(=S)N(c2ccc(Cl)cc2)C1=O,-17,0,8,-7,2,-3
CCc1ccc(/C=N/Nc2ncnc3nc[nH]c23)cc1,0,0,0,8,-3,18
COC(=O)c1ccccc1S(=O)(=O)N1CCC(C(=O)NCCC2=CCCCC2)CC1,x,x,x,-14,2,20
CCS(=O)(=O)N1CCN(c2ccc(C(=O)NC3C4CC5CC(C4)CC3C5)cc2[N+](=O)[O-])CC1 (centres undefined),68*,-7,18,42,61,-8
CCCCOc1ncnc2c1[nH]c1ccc(OCC)cc12,11,0,-2,-21,9,-3
COC(=O)/C=C1\SC(N)=NC1=O,-1,0,3,4,3,24
Cc1ccc(/C=C\c2nccc3c2[nH]c2ccccc23)cc1,8,4,47,83*,5,6
COc1cccc(-c2sc3ccc(OC)cc3c2-c2ccc(OCCN3CCCC3)cc2)c1,x,x,x,x,x,6
CCOC(=O)Cn1nc(-c2ccccc2)c2ccccc2c1=O,4,0,9,-2,2,-14
C[C@]12CC[C@@H]3c4ccc(O)cc4CC[C@H]3[C@@H]1CC[C@@H]2OC(=O)CCC1CCCC1,-24,0,111*,22,8,-6
Cc1[nH]c(-c2ccccn2)nc(=S)c1Cl,-13,1,88*,9,15,-34
NS(=O)(=O)c1ccc(CCNS(=O)(=O)c2ccc3c(c2)NC(=O)CO3)cc1,-3,-1,13,1,-2,-50
CCOC(=O)Cc1c(C)nc2c(C#N)c[nH]n2c1=O,-7,0,1,x,x,10
CC(=O)C1=C(c2ccccc2)NC(=S)NC1c1cc(Cl)c(OC(C)C)c(Cl)c1 (centres undefined),61*,0,21,31,-3,5
O=S(=O)(c1cccc(C(F)(F)F)c1)N1CCCC1c1cccnc1 (centres undefined),x,0,-2,-10,-2,-9
Cc1cccc(-n2nc([N+](=O)[O-])c(=NCc3cccnc3)n2O)c1,55*,2,0,2,34,-49
CCN(CC)CCSc1nnc2c3ccccc3n(Cc3ccccc3)c2n1,69*,0,-1,79*,-1,0
CC(=O)c1cccc(NC(=O)C(C)OC(=O)C2=NNC(=O)CC2)c1 (centres undefined),x,x,x,-21,1,-28
COc1cccc(-c2sc3ccccc3c2-c2ccc(OCCN(C)C)cc2)c1,x,x,x,104*,20,38
O=C(/C=C/c1ccccc1)NNC(=O)C1CC1,-5,0,-1,-6,-7,13
SMILES,T cruzi inh,HIF activator,SKKanGAS inh,CSC inhib,Beta cell apopt,PfHsp90 set2
C=CCSc1nsc(NC(=O)Nc2ccc(F)cc2)n1,35,6,75*,101*,111*,-1
O=c1ccnc(Nc2ccc([N+](=O)[O-])cc2)[nH]1,2,0,-6,1,4,11
O=C(Nc1cccnc1)c1cccs1,-49,0,-2,17,89*,9
Cc1ccc(S(=O)(=O)N2CCC(C(=O)Nc3ccc(C(C)C)cc3)CC2)cc1,x,x,x,75*,10,-8
Cc1ccc(-c2nnc(N3CCCCCC3)c3ccccc23)cc1,64*,1,4,45,12,0
CCc1ccc(S(=O)(=O)/N=C2\C=C(Nc3cccc(C(=O)O)c3)C(=O)c3ccccc32)cc1,-2,2,106*,x,52,8
